Experimental data as given in ChEMBL document CHEMBL1773006, “Enone- and chalcone-chloroquinoline hybrid analogues: in silico guided design, synthesis, antiplasmodial activity, in vitro metabolism, and mechanistic studies” (J Med Chem, 2011).
≈ marks a conversion by molar mass, not a printed value.

What was measured:
[1] = tested on: Liver microsomes; test: (§1) Half life in human liver microsomes assessed as compound degradation at 1 uM by LC-MS analysis in presence of NADPH and UDPGA; type: ADME, Microsome; conditions: microsomes, 1 µM
[2] = tested on: Plasmodium falciparum; test: Antiplasmodial activity against chloroquine-sensitive Plasmodium falciparum D10 infected in erythrocytes assessed as inhibition of sorbitol-induced hemolysis after 15 mins; type: functional
[3] = tested on: Plasmodium falciparum; test: Antiplasmodial activity against chloroquine-resistant Plasmodium falciparum W2 by FACS-based assay; type: functional, organism-based
Outline: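 W2 parasites kept in continuous culture in standard medium with 10% human serum, synchronized with 5% D-sorbitol at ring stage when needed. Parasite development read by FACS. Final DMSO at most 0.5%. IC50 in µM is the mean of two independent determinations, each run in duplicate.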

[4] = tested on: Plasmodium falciparum; test: Antiplasmodial activity against chloroquine-sensitive Plasmodium falciparum D10 by FACS-based assay; type: functional, organism-based
[5] = tested on: Plasmodium falciparum; test: Antiplasmodial activity against chloroquine-resistant Plasmodium falciparum Dd2 by FACS-based assay; type: functional, organism-based
[6] = Ratio of compound IC50 to hematin IC50 for inhibition of beta-hematin formation
[7] = Inhibition of Plasmodium falciparum falcipain 2 assessed as benzyloxycarbonyl-Phe-Leu-7-amino-4-methylcoumarin substrate hydrolysis after 30 mins by spectrofluorometry analysis
[8] = Partition coefficient, log D of the compound at pH 7.4 by HPLC analysis; type: physicochemical; conditions: octanol/water
[9] = Solubility of the compound in phosphate buffer at pH 6.5; type: physicochemical
[10] = Solubility of the compound in 0.01 M hydrochloric acid at pH 2; type: physicochemical
[11] = Partition coefficient, log D of the compound at pH 3 by HPLC analysis; type: physicochemical; conditions: octanol/water
[12] = tested on: Liver; test: (§2) Half life in mouse liver microsomes assessed as compound degradation at 1 uM by LC-MS analysis in presence of NADPH and UDPGA; type: ADME, Microsome; conditions: microsomes, 1 µM
[13] = as §1; type: ADME, Microsome; conditions: liver microsomes
[14] = as §2; type: ADME, Microsome; conditions: liver microsomes
[15] = tested on: CHO; test: Cytotoxicity against CHO cells at 100 uM; type: cell-based, Cricetulus griseus; conditions: chinese hamster
[16] = phosphate buffer, read-out: solubility
[17] = 0.01 M hydrochloric acid, read-out: solubility

Row | SMILES | t1/2 [1] [min] | inhibition (INH) [2] [%] | IC50 [3] [nM] | IC50 [4] [nM] | IC50 [5] [nM] | Ratio IC50 [6] | IC50 [7] [nM] | logD [8] | solubility [9, 16] [µg/mL] | solubility ([10]; buffer) [µg/mL] | logD [11] | t1/2 [12] [min] | half-life at 1 µM [13] [min] | solubility [10, 17] [µg/mL] | half-life at 1 µM [14] [min] | solubility ([9]; buffer) [µg/mL] | Activity [15]
1 | CCN(CC)CCCC(C)Nc1ccnc2cc(Cl)ccc12 (stereo not given) [CHLOROQUINE] | > 250 |  |  |  |  |  |  |  |  |  |  |  |  |  |  |  | 
2 | COc1cc(/C=C/C(C)=O)ccc1O [DEHYDROZINGERONE] |  | 21.1 | > 10000 | > 20000 | > 20000 |  |  |  |  |  |  |  |  |  |  |  | 
3 | OCCN1CCN(c2ccnc3cc(Cl)ccc23)CC1 |  |  | 1000 | 5200 | 3800 | 3.9 | > 50000 |  |  |  |  |  |  |  |  |  | 
4 | COc1ccc(C(=O)/C=C/c2ccc(O)cc2)c(OC)c1 |  |  |  |  |  | 1.9 | > 50000 |  |  |  |  |  |  |  |  |  | 
5 | COc1ccc(C(=O)/C=C/c2ccc(OCCNc3ccnc4cc(Cl)ccc34)c(OC)c2)c(OC)c1 | 17.5 |  | 400 | 800 | 1100 | 0.3 | 22900 | 4.2 | 3.1 (≈ 5.97 µM) | > 100 | 2.8 | 12.7 |  |  |  |  | 
6 | COc1cc(/C=C/C(C)=O)cc(CN2CCN(c3ccnc4cc(Cl)ccc34)CC2)c1O |  | 16.8 | 500 | 1000 | 1700 | 0.5 | > 50000 | 3.9 | 1.6 (≈ 3.54 µM) | > 100 | 0.9 | 14 |  |  |  |  | 
7 | COc1cc(/C=C/C(C)=O)ccc1OCc1cn(-c2ccnc3cc(Cl)ccc23)nn1 |  |  |  |  |  |  |  | 3.6 | 3.1 (≈ 7.13 µM) |  | 3.5 |  | 7.4 | 3.1 (≈ 7.13 µM) | 6.2 |  | 
8 | OCCNc1ccnc2cc(Cl)ccc12 |  | 0.9 | 200 | 2600 | 1000 | 4.9 | > 50000 |  |  |  |  |  |  |  |  |  | 
9 | Clc1ccc2c(N3CCNCC3)ccnc2c1 |  | 5.8 | 300 | 700 | 900 |  | > 50000 |  |  |  |  |  |  |  |  |  | 
10 | COc1ccc(C(=O)/C=C/c2ccc(OCc3cn(-c4ccnc5cc(Cl)ccc45)nn3)c(OC)c2)c(OC)c1 | 51.1 | 15.4 |  |  |  | 1.6 | 10800 | 4.3 |  | < 1.6 | 4.3 | 56.8 |  |  |  | < 1.6 | 
11 | CC(=O)/C=C/c1ccc(O)c(CN2CCN(c3ccnc4cc(Cl)ccc34)CC2)c1 | 7.5 | 11.6 | 700 | 1700 | 3100 | 0.5 | 29900 | 4.2 |  | > 100 | 0.8 | 15 |  |  |  | < 1.6 | 
12 | CC(=O)/C=C/c1ccc(O)cc1 |  |  |  |  |  | > 5 | > 50000 |  |  |  |  |  |  |  |  |  | 
13 | COc1cc(/C=C/C(C)=O)ccc1OCCN1CCN(c2ccnc3cc(Cl)ccc23)CC1 |  |  | 500 | 1200 | 1000 | 0.5 | > 50000 | 4.2 | 1.6 (≈ 3.43 µM) | > 100 | 1.2 |  | 9.8 |  | 5.6 |  | 
14 | COc1ccc(C(=O)/C=C/c2cc(CN3CCN(c4ccnc5cc(Cl)ccc45)CC3)c(O)c(OC)c2)c(OC)c1 | 37 | 3.9 | 400 | 500 | 500 | 0.3 | 9100 | 5 |  | > 100 | 2.1 | 11.8 |  |  |  | < 1.6 | Non-toxic
15 | COc1ccc(C(=O)/C=C/c2ccc(O)c(OC)c2)c(OC)c1 |  | 27.9 | > 10000 | 5300 | 7300 | > 5 | > 50000 |  |  |  |  |  |  |  |  |  | 
16 | COc1ccc(C(=O)/C=C/c2ccc(O)c(CN3CCN(c4ccnc5cc(Cl)ccc45)CC3)c2)c(OC)c1 | 58.6 |  | 300 | 600 | 500 | 0.2 | 10000 | 5.3 |  | > 100 | 2 | 45.4 |  |  |  | < 1.6 | Non-toxic
17 | CC(C)C[C@H](NC(=O)[C@H]1O[C@@H]1C(=O)O)C(=O)NCCCCN=C(N)N [E-64] |  |  |  |  |  |  | 55 |  |  |  |  |  |  |  |  |  | 
18 | COc1cc(/C=C/C(C)=O)ccc1OCCNc1ccnc2cc(Cl)ccc12 | 10.5 | 12.3 | 100 | 1000 | 1500 | 0.6 | > 50000 | 3 | 6.3 (≈ 15.9 µM) |  | 1.8 | 13.4 |  | 50 (≈ 126 µM) |  |  | 
19 | COc1ccc(C(=O)/C=C/c2ccc(OCCN3CCN(c4ccnc5cc(Cl)ccc45)CC3)c(OC)c2)c(OC)c1 |  |  | 600 | 1200 | 500 | 0.2 | 11700 | 5.3 |  | > 100 | 2.2 |  | 11.5 |  | 9.8 | < 1.6 | 
